These results are taken from ChEMBL document CHEMBL1671619, “Efficacy of pyrvinium pamoate against Cryptosporidium parvum infection in vitro and in a neonatal mouse model” (Antimicrob Agents Chemother, 2008).

Activity calls are given as the source filed them. The rule behind the calls is not given here.

Data set [1] concerns Cryptosporidium parvum. Kind of data set: Antimicrobial activity against Cryptosporidium parvum infected in human HCT-8 cells. It is filed as functional, organism-based.
In data set [2] the test system is Cryptosporidium parvum. Briefly: Antimicrobial activity against Cryptosporidium parvum infected in neonatal ICR swiss mouse assessed as reduction in oocyst shedding at 150 mg/kg/day, po measured on day 6. On the set-up: scale not given: the % may be the effect or the level left. It is filed as functional.
The test system of data set [3] is Cryptosporidium parvum. Briefly: Antimicrobial activity against Cryptosporidium parvum infected in SCID mouse assessed as reduction in parasite burden at 100 mg/kg/day, po for 10 days. It is filed as functional, organism-based.
In data set [4] the test system is Cryptosporidium parvum. Kind of data set: Antimicrobial activity against Cryptosporidium parvum infected in SCID mouse assessed as reduction in parasite burden at 200 mg/kg/day, po for 10 days. It is filed as functional, organism-based.
Data set [5] relates to Cryptosporidium parvum. Briefly: Antimicrobial activity against Cryptosporidium parvum infected in neonatal BALB/C mouse assessed as reduction in oocyst shedding at 5 mg/kg/day, po for 4 days treated 3 days postinfection. Type of data set: functional. The arrangement: scale not given: the % may be the effect or the level left. In short, it runs like this: (§1)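 3-day-old BALB/c mice infected orally with 10⁵ Iowa-isolate oocysts. Oral dosing from day 3 post-infection, 4 or 6 consecutive days, in water with 5% DMSO or 5–10% ethanol final; vehicle controls matched. Euthanized day 9 post-infection. Distal-colon stool smears (2–3 μl) were methanol-fixed and IFA-stained. Oocysts counted over 21 fields at ×400 along a transect; reduction expressed relative to vehicle controls.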

Data set [6] relates to Cryptosporidium parvum. Briefly: Antimicrobial activity against Cryptosporidium parvum infected in neonatal BALB/C mouse assessed as reduction in oocyst shedding at 12.5 mg/kg/day, po for 4 days treated 3 days postinfection. Type of data set: functional. The arrangement: scale not given: the % may be the effect or the level left. The method in brief: as §1
In data set [7] the test system is Cryptosporidium parvum. Kind of data set: Antimicrobial activity against Cryptosporidium parvum infected in neonatal BALB/C mouse assessed as reduction in oocyst shedding at 5 mg/kg/day, po for 6 days treated 3 days postinfection. Type of data set: functional. On the set-up: scale not given: the % may be the effect or the level left. The method in brief:
as §1

In data set [8] the test system is Cryptosporidium parvum. Briefly: Antimicrobial activity against Cryptosporidium parvum infected in neonatal BALB/C mouse assessed as reduction in trophozoites in ileum at 5 mg/kg/day, po for 6 days by hematoxylin and eosin staining. It is filed as functional. On the set-up: scale not given: the % may be the effect or the level left. In short, it runs like this: (§2)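 Infected neonatal BALB/c mice (10⁵ oocysts orally at 3 days old) dosed orally for 6 days from day 3; killed day 9. 1-cm ileal sections (1–6 cm proximal to appendix), appendix/ileocecal junction, and distal colon were formalin-fixed and H&E-stained. Trophozoites per 1,000 epithelial cells scored blind by two readers on duplicate sections. Per-mouse summary score summed across sections; compared with vehicle controls.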

For data set [9], the system named is Cryptosporidium parvum. Kind of data set: Antimicrobial activity against Cryptosporidium parvum infected in neonatal BALB/C mouse assessed as reduction in trophozoites in appendix at 5 mg/kg/day, po for 6 days by hematoxylin and eosin staining. Type of data set: functional. The arrangement: scale not given: the % may be the effect or the level left. The method in brief:
as §2

Data set [10] has as its system Cryptosporidium parvum. Kind of data set: Antimicrobial activity against Cryptosporidium parvum infected in neonatal BALB/C mouse assessed as reduction in trophozoites in colon at 5 mg/kg/day, po for 6 days by hematoxylin and eosin staining. It is filed as functional. On the set-up: scale not given: the % may be the effect or the level left. In short, it runs like this: as §2

Data set [11] has as its system Cryptosporidium parvum. Briefly: Antimicrobial activity against Cryptosporidium parvum infected in neonatal BALB/C mouse assessed as reduction in number of trophozoites at 5 mg/kg/day, po for 6 days. The settings on record: in the assay text read “100 mg/kg/day” for “5 mg/kg/day”. Type of data set: functional. On the set-up: scale not given: the % may be the effect or the level left. The method in brief:
as §2

Data set [12] has as its system Cryptosporidium parvum. Briefly: Antimicrobial activity against Cryptosporidium parvum infected in human HCT-8 cells after 48 hrs by ELISA. It is filed as functional, organism-based. The following applies: HCT-8, 48 h. In short, it runs like this: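 HCT-8 monolayers (5 × 10⁴ cells/well, seeded 24 h before) infected with 5 × 10³ Iowa-isolate oocysts in medium with 0.05% bile salts, 90 min at 37°C, then washed. Drug added in growth medium (0.5% DMSO final for DMSO-dissolved drug), 48 h at 37°C. Formalin-fixed; rat anti-sporozoite serum, HRP anti-rat, TMB, A450. Freeze-thawed oocyst background subtracted; % inhibition vs untreated infected wells; triplicate wells, two experiments.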

The subject of data set [13] is HCT-8. Briefly: Cytotoxicity against human HCT8 cells assessed as reduction in viable cells after 48 hrs by MTS assay. It is filed as cell-based. The settings on record: hct-8, 48 h.
Data set [14] relates to HCT-8. Kind of data set: Cytotoxicity against human HCT8 cells assessed as reduction in viable cells after 48 hrs at 1.6 uM by MTS assay. It is filed as cell-based. The following applies: hct-8, 48 h. (Tetrazolium assays rely on reduction of a dye to a coloured formazan, in cell work by metabolically active cells.)
Data set [15] has as its system HCT-8. Kind of data set: Cytotoxicity against human HCT8 cells assessed as reduction in viable cells at 80 uM by neutral red assay. It is filed as cell-based. The following applies: hct-8, 80 µM.
Data set [16] concerns HCT-8. Briefly: Cytotoxicity against human HCT8 cells assessed as reduction in viable cells by neutral red assay. Type of data set: cell-based.
Data set [17] has as its system HCT-8. Briefly: Cytotoxicity against human HCT8 cells assessed as reduction in viable cells at 100 uM by neutral red assay. It is filed as cell-based. The settings on record: hct-8, 100 µM.
Data set [18] deals with Cryptosporidium parvum. Kind of data set: Antimicrobial activity against Cryptosporidium parvum infected in neonatal BALB/C mouse assessed as reduction in oocyst shedding at 100 mg/kg/day, po for 4 days treated 3 days postinfection. It is filed as functional. On the set-up: scale not given: the % may be the effect or the level left. In short, it runs like this: (§3)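 3-day-old BALB/c mice were inoculated orally with 10⁵ Iowa-isolate oocysts, and oral daily dosing started 3 days postinfection; water-treated mice served as vehicle controls. Mice were killed on day 9. Distal-colon stool (2–3 μl) was smeared, methanol-fixed and IFA-stained, and oocysts were counted over 21 fields at ×400. % reduction was taken versus vehicle mice; Mann-Whitney tests were used.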

For data set [19], the system named is Cryptosporidium parvum. Briefly: Antimicrobial activity against Cryptosporidium parvum infected in neonatal BALB/C mouse assessed as reduction in oocyst shedding at 100 mg/kg/day, po for 6 days treated 3 days postinfection. Type of data set: functional. On the set-up: scale not given: the % may be the effect or the level left. The method in brief: as §3
In data set [20] the test system is Cryptosporidium parvum. Briefly: Antimicrobial activity against Cryptosporidium parvum infected in neonatal ICR swiss mouse assessed as reduction in oocyst shedding at 50 mg/kg/day, po measured on day 6. It is filed as functional. The arrangement: scale not given: the % may be the effect or the level left.
Data set [21] has as its system Cryptosporidium parvum. Briefly: Antimicrobial activity against Cryptosporidium parvum infected in human HCT-8 cells assessed as growth inhibition after 48 hrs by ELISA. Type of data set: functional. The method in brief: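 HCT-8 cells seeded at 5 × 10⁴/well 24 h before infection, then infected with 5 × 10³ Iowa-isolate oocysts in RPMI/10% FBS/0.05% bile salts for 90 min at 37°C and washed. Drug was added and cells incubated 48 h at 37°C, formalin-fixed, then probed with rat anti-sporozoite serum, HRP anti-rat and TMB, read at A450. Freeze-thawed-oocyst background was subtracted; % inhibition was taken versus untreated infected wells. Triplicate wells, two experiments.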
In general terms: An ELISA detects its analyte on a solid surface through an enzyme-linked reagent.

The test system of data set [22] is Cryptosporidium parvum. Briefly: Antimicrobial activity against Cryptosporidium parvum GCH1 infected in MDBK cells after 48 hrs by ELISA. Type of data set: functional.
In data set [23] the test system is Cryptosporidium parvum. Briefly: Antimicrobial activity against Cryptosporidium parvum infected in neonatal BALB/C mouse assessed as reduction in trophozoites in ileum at 100 mg/kg/day, po for 6 days by hematoxylin and eosin staining. It is filed as functional. The arrangement: scale not given: the % may be the effect or the level left. In short, it runs like this:
(§4)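 Neonatal BALB/c mice were infected orally with 10⁵ oocysts and dosed orally for 6 days from day 3 postinfection, with necropsy on day 9. 1-cm sections of ileum (1–6 cm proximal to appendix), appendix/ileocecal junction and distal colon were formalin-fixed and H&E-stained. Two blinded readers counted trophozoites per 1,000 epithelial cells on duplicate sections. The per-mouse summary score summed all sections; comparison was against water-vehicle controls.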

In data set [24] the test system is Cryptosporidium parvum. Briefly: Antimicrobial activity against Cryptosporidium parvum infected in neonatal BALB/C mouse assessed as reduction in trophozoites in appendix at 100 mg/kg/day, po for 6 days by hematoxylin and eosin staining. Type of data set: functional. The arrangement: scale not given: the % may be the effect or the level left. The method in brief:
as §4

In data set [25] the test system is Cryptosporidium parvum. Briefly: Antimicrobial activity against Cryptosporidium parvum infected in neonatal BALB/C mouse assessed as reduction in trophozoites in colon at 100 mg/kg/day, po for 6 days by hematoxylin and eosin staining. The arrangement: scale not given: the % may be the effect or the level left. It is filed as functional. In short, it runs like this:
as §4

The test system of data set [26] is Cryptosporidium parvum. Briefly: Antimicrobial activity against Cryptosporidium parvum infected in neonatal BALB/C mouse assessed as reduction in number of trophozoites at 5 mg/kg/day, po for 6 days. The arrangement: scale not given: the % may be the effect or the level left.

A word on the IC50: it is the concentration at which inhibition is half-maximal.

In the data set with Cryptosporidium parvum [1], `CC(=O)Oc1ccccc1C(=O)Nc1ncc([N+](=O)[O-])s1` [NITAZOXANIDE] gave a half-inhibitory concentration (IC50) of 3.8 µM. In addition, in the data set on Cryptosporidium parvum [2], the Activity is recorded as under 5%. Further, the result in the data set with Cryptosporidium parvum [3] and in the data set with Cryptosporidium parvum [4] was inactive.

Regarding `Cc1cc(/C=C/c2ccc3cc(N(C)C)ccc3[n+]2C)c(C)n1-c1ccccc1` [PYRVINIUM], the Activity with Cryptosporidium parvum [5] is 92.6%; in the data set on Cryptosporidium parvum [6], 89.3%; with Cryptosporidium parvum [7], 96.6%; in the data set on Cryptosporidium parvum [8], 90%; in the data set with Cryptosporidium parvum [9] it was 90%; with Cryptosporidium parvum [10], 90%. The values for the Activity in the data set on Cryptosporidium parvum [11], in the data set on HCT-8 [13] and in the data set on HCT-8 [14] were 99%, under 15% and 40%, respectively. The compound further displayed an IC50 in the data set with Cryptosporidium parvum [12] of 0.354 µM.

Turning to `CCN(CC)CCCC(C)Nc1ccnc2cc(Cl)ccc12` (stereo not drawn) [CHLOROQUINE], the Activity is 12% with HCT-8 [15], under 5% in the data set on HCT-8 [16] and 15% in the data set with HCT-8 [17]. This compound showed an IC50 in the data set with Cryptosporidium parvum [12] of 27 µM.

`NC[C@@H]1O[C@H](O[C@H]2[C@@H](O)[C@H](O[C@@H]3[C@@H](O)[C@H](N)C[C@H](N)[C@H]3O[C@H]3O[C@H](CO)[C@@H](O)[C@H](O)[C@H]3N)O[C@@H]2CO)[C@H](N)[C@@H](O)[C@@H]1O` [PAROMOMYCIN]: the Activity with Cryptosporidium parvum [18] is 95%; in the data set on Cryptosporidium parvum [19], 96.4%; in the data set with Cryptosporidium parvum [20] it was under 2%; in the data set on Cryptosporidium parvum [22] it was over 80%; in the data set on Cryptosporidium parvum [23] it was 90%; in the data set on Cryptosporidium parvum [24], 90%. In addition, the Activity in the data set on Cryptosporidium parvum [25] was determined as 90%; with Cryptosporidium parvum [26], 85%. The “inhibition (INH)” value in the data set on Cryptosporidium parvum [21] came to 40%. Besides, the IC50 in the data set with Cryptosporidium parvum [12] amounted to 711 µM.
